Legend:
Neutrophil elastase = biological target: T1, Neutrophil elastase (Homo sapiens, UniProt P08246); assay: In vitro inhibitory activity against human leukocyte elastase (HLE) mediated hydrolysis of the synthetic substrate MeO-Suc-Ala-Ala-Pro-Val-pNA
T1 sequence (P08246 whole entry): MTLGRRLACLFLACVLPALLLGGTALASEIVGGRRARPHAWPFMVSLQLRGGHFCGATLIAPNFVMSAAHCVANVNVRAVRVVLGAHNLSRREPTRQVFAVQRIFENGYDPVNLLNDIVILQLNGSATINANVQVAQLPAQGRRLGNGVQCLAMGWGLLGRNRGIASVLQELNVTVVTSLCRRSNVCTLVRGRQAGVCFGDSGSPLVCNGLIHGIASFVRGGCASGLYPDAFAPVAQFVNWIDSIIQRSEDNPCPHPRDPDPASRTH

[1] = Ratio of the Ki value towards bovine chymotrypsin to that of HLE.
Outline: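 Selectivity ratio computed as Ki against bovine pancreatic chymotrypsin divided by Ki against human leukocyte elastase. The elastase Ki came from inhibition of enzyme-catalysed hydrolysis of the chromogenic substrate MeOSuc-Ala-Ala-Pro-Val-pNA.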

Chymotrypsinogen A [2] = biological target: T2, Chymotrypsinogen A (Bos taurus, UniProt P00766); assay: Inhibitory activity against bovine chymotrypsin
Chymotrypsinogen A [3] = biological target: T2, Chymotrypsinogen A; assay: Inhibitory activity against bovine chymotrypsin; No inhibition at the highest concentration tested (>150 uM)
Papain = biological target: T3, Papain (Carica papaya, UniProt P00784); assay: Inhibitory activity against papain; No inhibition at the highest concentration tested (400 uM)
T3 sequence (P00784 whole entry): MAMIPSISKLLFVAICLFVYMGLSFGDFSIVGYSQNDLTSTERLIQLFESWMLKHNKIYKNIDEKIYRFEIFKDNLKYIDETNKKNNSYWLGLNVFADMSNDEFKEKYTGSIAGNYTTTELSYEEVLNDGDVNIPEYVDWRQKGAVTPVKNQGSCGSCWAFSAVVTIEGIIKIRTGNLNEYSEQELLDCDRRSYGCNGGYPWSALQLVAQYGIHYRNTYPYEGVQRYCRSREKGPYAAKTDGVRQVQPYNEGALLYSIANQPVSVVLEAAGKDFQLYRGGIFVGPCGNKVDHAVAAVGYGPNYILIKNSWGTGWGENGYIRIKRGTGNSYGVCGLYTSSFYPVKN

Cathepsin G = biological target: T4, Cathepsin G (Homo sapiens, UniProt P08311); assay: Inhibitory activity against human cathepsin G.
T4 sequence (P08311 whole entry): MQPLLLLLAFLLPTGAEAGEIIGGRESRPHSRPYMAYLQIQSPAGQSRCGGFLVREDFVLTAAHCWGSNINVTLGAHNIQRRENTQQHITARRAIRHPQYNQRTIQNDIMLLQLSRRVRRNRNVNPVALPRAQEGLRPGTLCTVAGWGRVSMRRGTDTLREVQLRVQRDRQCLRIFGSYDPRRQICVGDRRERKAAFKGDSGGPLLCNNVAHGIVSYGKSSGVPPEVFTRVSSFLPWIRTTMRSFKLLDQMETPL

Prothrombin = Prothrombin (Homo sapiens, UniProt P00734); assay: Inhibitory activity against human thrombin mediated hydrolysis of the synthetic substrate […]; No inhibition at the highest concentration tested (400 uM)
Acetylcholinesterase = Acetylcholinesterase (Electrophorus electricus, UniProt O42275); assay: Inhibitory activity against electric eel Acetylcholinesterase; No inhibition at the highest concentration tested (400 uM)
Chain of Acetylcholinesterase (O42275 whole entry): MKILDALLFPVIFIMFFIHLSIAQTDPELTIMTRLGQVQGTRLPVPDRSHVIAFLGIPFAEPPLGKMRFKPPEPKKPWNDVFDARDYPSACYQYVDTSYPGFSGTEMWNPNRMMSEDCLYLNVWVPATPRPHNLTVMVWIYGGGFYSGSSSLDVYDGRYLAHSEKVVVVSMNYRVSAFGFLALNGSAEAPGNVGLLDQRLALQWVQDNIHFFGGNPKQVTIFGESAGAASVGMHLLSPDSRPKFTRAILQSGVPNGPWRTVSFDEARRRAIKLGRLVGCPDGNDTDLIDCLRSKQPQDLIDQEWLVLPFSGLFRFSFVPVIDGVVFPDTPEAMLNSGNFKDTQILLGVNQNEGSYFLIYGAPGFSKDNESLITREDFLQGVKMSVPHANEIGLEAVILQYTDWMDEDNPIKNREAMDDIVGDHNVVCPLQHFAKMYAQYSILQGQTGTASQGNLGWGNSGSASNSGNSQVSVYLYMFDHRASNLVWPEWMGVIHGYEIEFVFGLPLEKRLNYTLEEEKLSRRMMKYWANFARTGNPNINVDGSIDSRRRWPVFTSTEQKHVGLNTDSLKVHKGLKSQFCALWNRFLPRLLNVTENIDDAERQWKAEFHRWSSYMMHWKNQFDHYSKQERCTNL

[4] = biological target: T5, Angiotensin-converting enzyme (Oryctolagus cuniculus, UniProt P12822); assay: Inhibitory activity against rabbit Angiotensin I converting enzyme
T5 sequence (P12822 whole entry): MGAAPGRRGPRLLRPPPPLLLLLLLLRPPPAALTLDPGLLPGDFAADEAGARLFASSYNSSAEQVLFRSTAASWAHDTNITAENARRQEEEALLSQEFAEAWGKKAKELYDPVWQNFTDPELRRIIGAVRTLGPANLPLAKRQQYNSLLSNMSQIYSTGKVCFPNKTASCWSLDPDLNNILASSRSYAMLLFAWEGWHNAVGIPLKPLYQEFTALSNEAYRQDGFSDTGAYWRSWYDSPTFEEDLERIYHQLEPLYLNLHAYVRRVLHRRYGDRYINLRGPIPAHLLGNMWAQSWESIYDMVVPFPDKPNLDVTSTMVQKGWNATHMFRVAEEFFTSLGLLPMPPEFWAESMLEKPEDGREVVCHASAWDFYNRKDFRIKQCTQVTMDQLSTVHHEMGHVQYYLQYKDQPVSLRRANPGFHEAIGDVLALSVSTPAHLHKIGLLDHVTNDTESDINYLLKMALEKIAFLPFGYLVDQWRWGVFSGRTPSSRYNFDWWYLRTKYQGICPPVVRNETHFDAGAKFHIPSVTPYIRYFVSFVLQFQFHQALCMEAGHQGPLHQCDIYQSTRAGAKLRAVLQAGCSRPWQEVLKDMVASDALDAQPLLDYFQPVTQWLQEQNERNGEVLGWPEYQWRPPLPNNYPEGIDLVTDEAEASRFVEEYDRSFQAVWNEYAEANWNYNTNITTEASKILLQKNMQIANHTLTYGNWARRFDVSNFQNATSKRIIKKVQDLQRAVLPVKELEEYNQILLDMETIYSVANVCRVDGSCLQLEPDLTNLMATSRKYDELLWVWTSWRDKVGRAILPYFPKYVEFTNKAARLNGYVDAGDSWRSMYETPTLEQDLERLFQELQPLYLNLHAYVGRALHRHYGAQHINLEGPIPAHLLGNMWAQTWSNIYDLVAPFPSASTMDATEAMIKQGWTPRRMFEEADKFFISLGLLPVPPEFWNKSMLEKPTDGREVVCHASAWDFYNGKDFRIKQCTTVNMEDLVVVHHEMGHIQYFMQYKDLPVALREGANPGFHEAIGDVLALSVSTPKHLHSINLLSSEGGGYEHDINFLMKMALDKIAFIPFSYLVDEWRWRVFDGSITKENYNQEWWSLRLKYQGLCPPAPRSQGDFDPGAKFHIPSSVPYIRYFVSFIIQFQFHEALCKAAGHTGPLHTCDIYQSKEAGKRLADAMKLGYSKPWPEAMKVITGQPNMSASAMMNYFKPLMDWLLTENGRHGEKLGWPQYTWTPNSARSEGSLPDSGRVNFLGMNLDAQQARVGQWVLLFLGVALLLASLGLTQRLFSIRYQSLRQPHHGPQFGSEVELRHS

Serine protease 1 = biological target: T6, Serine protease 1 (Bos taurus, UniProt P00760); assay: Inhibitory activity against bovine trypsin; No inhibition at the highest concentration tested (400 uM)
T6 sequence (P00760 whole entry): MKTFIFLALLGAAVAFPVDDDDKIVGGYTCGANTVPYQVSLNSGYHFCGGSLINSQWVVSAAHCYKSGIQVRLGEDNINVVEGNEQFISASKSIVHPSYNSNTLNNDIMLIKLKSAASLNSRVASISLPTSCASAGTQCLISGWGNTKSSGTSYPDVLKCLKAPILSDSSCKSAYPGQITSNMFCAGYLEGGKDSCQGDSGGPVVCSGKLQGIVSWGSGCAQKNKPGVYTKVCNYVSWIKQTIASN

| SMILES | Ki (Neutrophil elastase) | also measured |
| --- | --- | --- |
| COc1cccc2c3cc(-c4ccccc4)n(CC(=O)NC(C(=O)C(F)(F)F)C(C)C)c(O)c-3nc12 (configuration not stated) | 17 nM |  |
| CC(C)C(NC(=O)CN1CCc2c([nH]c3c(C(=O)O)cccc23)C1=O)C(=O)C(F)(F)F (configuration not stated) | 27 nM |  |
| CCOC(=O)c1ccc2c3ccn(CC(=O)NC(C(=O)C(F)(F)F)C(C)C)c(O)c-3nc2c1 (configuration not stated) | 340 nM |  |
| CC(C)C(NC(=O)CN1CCc2c([nH]c3ccc(Cl)cc23)C1=O)C(=O)C(F)(F)F (configuration not stated) | 1000 nM |  |
| COP(=O)(OC)c1cccc2c3cc(-c4ccccc4)n(CC(=O)NC(C(=O)C(F)(F)F)C(C)C)c(O)c-3nc12 (configuration not stated) | 52 nM | Ratio [1]: 500; Ki (Chymotrypsinogen A [2]): 26000 nM |
| COC(=O)c1cccc2c3cc(-c4ccccc4)n(CC(=O)NC(C(=O)C(F)(F)F)C(C)C)c(O)c-3nc12 (configuration not stated) | 130 nM |  |
| CC(C)C(NC(=O)Cn1ccc2c3cccc(C(=O)O)c3nc-2c1O)C(=O)C(F)(F)F (configuration not stated) | 22 nM | Ki (Chymotrypsinogen A [3]): No inhibition; Ki (Papain): No inhibition; Ki (Cathepsin G): 130000 nM; Ki (Prothrombin): No inhibition; Ki (Acetylcholinesterase): No inhibition; Ki [4]: 94000 nM; Ki (Serine protease 1): No inhibition |
| CC(C)C(NC(=O)CN1CCc2c([nH]c3ccccc23)C1=O)C(=O)C(F)(F)F (configuration not stated) | 1100 nM |  |
| COC(=O)Oc1cccc2c3cc(-c4ccccc4)n(CC(=O)NC(C(=O)C(F)(F)F)C(C)C)c(O)c-3nc12 (configuration not stated) | 24 nM |  |
| CC(C)C(NC(=O)Cn1c(-c2ccccc2)cc2c3ccccc3nc-2c1O)C(=O)C(F)(F)F (configuration not stated) | 6.1 nM | Ratio [1]: 70; Ki (Chymotrypsinogen A [2]): 430 nM |
| COc1ccc2[nH]c3c(c2c1)CCN(CC(=O)NC(C(=O)C(F)(F)F)C(C)C)C3=O (configuration not stated) | 1100 nM |  |
| CC(C)C(NC(=O)Cn1ccc2c3ccc(C(=O)O)cc3nc-2c1O)C(=O)C(F)(F)F (configuration not stated) | 510 nM |  |
| CCOC(=O)c1cccc2c3ccn(CC(=O)NC(C(=O)C(F)(F)F)C(C)C)c(O)c-3nc12 (configuration not stated) | 2500 nM |  |
| CC(C)C(NC(=O)Cn1c(-c2ccccc2)cc2c3cccc(C(=O)O)c3nc-2c1O)C(=O)C(F)(F)F (configuration not stated) |  | Ki (Chymotrypsinogen A [2]): 43000 nM |
| COP(=O)(OC)c1ccc2nc3c(O)n(CC(=O)NC(C(=O)C(F)(F)F)C(C)C)c(-c4ccccc4)cc-3c2c1 (configuration not stated) | 9.6 nM |  |
| CC(C)C(NC(=O)Cn1c(-c2ccccc2)cc2c3cccc(C#N)c3nc-2c1O)C(=O)C(F)(F)F (configuration not stated) | 6.6 nM | Ratio [1]: 27; Ki (Chymotrypsinogen A [2]): 180 nM |
| CC(C)c1cc2c3ccccc3nc-2c(O)n1CC(=O)NC(C(=O)C(F)(F)F)C(C)C (configuration not stated) | 54 nM | Ratio [1]: 20; Ki (Chymotrypsinogen A [2]): 1100 nM |
| CC(C)C(NC(=O)Cn1c(-c2ccccc2)cc2c3cccc(C=O)c3nc-2c1O)C(=O)C(F)(F)F (configuration not stated) | 4.9 nM |  |
| CC(C)c1cc2c3cccc(C#N)c3nc-2c(O)n1CC(=O)NC(C(=O)C(F)(F)F)C(C)C (configuration not stated) | 28 nM |  |
| CC(C)C(NC(=O)Cn1c(-c2ccccc2)cc2c3cccc(OS(C)(=O)=O)c3nc-2c1O)C(=O)C(F)(F)F (configuration not stated) | 15 nM |  |
| CC(C)c1cc2c3cccc(C(=O)O)c3nc-2c(O)n1CC(=O)NC(C(=O)C(F)(F)F)C(C)C (configuration not stated) | 19 nM |  |
| CC(C)C(NC(=O)Cn1ccc2c3cc(Cl)ccc3nc-2c1O)C(=O)C(F)(F)F (configuration not stated) | 210 nM |  |
| COc1ccc2nc3c(O)n(CC(=O)NC(C(=O)C(F)(F)F)C(C)C)ccc-3c2c1 (configuration not stated) | 350 nM |  |
| CC(C)C(NC(=O)Cn1c(-c2ccccc2)cc2c3cccc(O)c3nc-2c1O)C(=O)C(F)(F)F (configuration not stated) | 6.7 nM |  |
| CC(C)C(NC(=O)Cn1ccc2c3cccc(C(N)=O)c3nc-2c1O)C(=O)C(F)(F)F (configuration not stated) | 730 nM |  |
| CC(C)C(NC(=O)Cn1ccc2c3ccccc3nc-2c1O)C(=O)C(F)(F)F (configuration not stated) | 290 nM | Ki (Chymotrypsinogen A [3]): No inhibition |
